In PMC2651159 (Bioorganic & medicinal chemistry letters, 2008):

Assays:
[1] = molecular target: T1, ChTS-DHFR (Cryptosporidium hominis, UniProt A0A0S4TER9); assay: Steady-state spectroscopic enzyme inhibition assay; type: biochemical; details: for Potency against ChTS-DHFR relative to FMN (in words): among the 50 compounds tested
[2] = molecular target: T2, T. gondii TS-DHFR (Toxoplasma gondii, UniProt Q07422); assay: Enzyme inhibition assay, T. gondii TS-DHFR; type: biochemical
T2 sequence (Q07422 1-610): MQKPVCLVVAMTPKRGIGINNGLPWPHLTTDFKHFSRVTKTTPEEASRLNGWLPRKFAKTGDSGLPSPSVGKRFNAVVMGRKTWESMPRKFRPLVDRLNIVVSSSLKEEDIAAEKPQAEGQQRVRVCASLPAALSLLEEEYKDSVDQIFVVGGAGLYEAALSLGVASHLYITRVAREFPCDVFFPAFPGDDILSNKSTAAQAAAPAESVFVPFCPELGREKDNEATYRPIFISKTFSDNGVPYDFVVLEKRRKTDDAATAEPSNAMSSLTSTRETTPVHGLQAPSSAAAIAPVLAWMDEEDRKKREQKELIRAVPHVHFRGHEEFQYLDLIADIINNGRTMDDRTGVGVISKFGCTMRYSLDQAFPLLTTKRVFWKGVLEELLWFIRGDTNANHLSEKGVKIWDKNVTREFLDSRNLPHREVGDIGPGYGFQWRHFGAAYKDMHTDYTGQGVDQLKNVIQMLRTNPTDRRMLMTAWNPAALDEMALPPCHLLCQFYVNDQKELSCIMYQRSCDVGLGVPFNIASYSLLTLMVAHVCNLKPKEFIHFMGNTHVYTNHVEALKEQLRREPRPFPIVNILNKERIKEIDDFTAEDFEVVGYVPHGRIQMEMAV
Summary of the method: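 IC50 determined for the test compound against T. gondii TS-DHFR. Enzyme and ligand concentrations were the same as in parallel runs on C. hominis TS-DHFR, human DHFR and human TS. Values are averages of at least three independent experiments.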

[3] = tested on: TS reaction of ChTS-DHFR; assay: Inhibition of the TS reaction alone; type: biochemical, Cryptosporidium hominis; details: 300 μM FMN
[4] = tested on: DHFR of ChTS-DHFR; assay: Steady-state competition assay; type: biochemical, Cryptosporidium hominis
[5] = tested on: DHFR of ChTS-DHFR; assay: DHFR single-enzyme turnover; type: biochemical, Cryptosporidium hominis; details: enzyme in five-fold excess of H2F
[6] = molecular target: T1, ChTS-DHFR; assay: Pre-steady-state burst amplitude dose response; type: binding; details: substrate in slight excess over enzyme
Summary of the method: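 Pre-steady-state kinetics of the DHFR step were observed on the millisecond time scale, with H2F substrate in slight excess over ChTS-DHFR. Burst amplitude was recorded across a dose series of test compound. Amplitude versus concentration was fit to a hyperbolic curve to derive a dissociation constant (Kd).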

[7] = tested on: ChTS-DHFR R190G mutant; assay: Inhibition of mutant ChTS-DHFR R190G; type: biochemical, Cryptosporidium hominis; details: preliminary analysis
[8] = tested on: Cryptosporidium parasite growth; details: cited from earlier work

For `CC(=O)N[C@@H]1[C@@H](O)[C@H](O[C@@H]2O[C@H](CO)[C@@H](O)[C@H](O)[C@H]2NC(C)=O)[C@@H](CO)O[C@H]1O` [Chitodextrin], the IC50 [1] was greater than 500 µM.
`C[C@H]1O[C@@H](O[C@H]2[C@@H](O)C[C@H](O[C@H]3[C@@H](O)C[C@H](O[C@H]4CC[C@@]5(C)[C@H](CC[C@@H]6[C@@H]5C[C@@H](O)[C@]5(C)[C@@H](C7=CC(=O)OC7)CC[C@]65O)C4)O[C@@H]3C)O[C@@H]2C)C[C@H](O)[C@@H]1O` [Digoxin, reference compound] gave an IC50 [1] greater than 500 µM.
With `Cc1cc2nc3c(=O)[nH]c(=O)nc-3n(C[C@H](O)[C@H](O)[C@H](O)COP(=O)(O)O)c2cc1C` [FMN, Flavin mononucleotide] the “Change in IC50 on varying enzyme concentration” value ([1]; enzyme concentration varied from 80 to 250 nM) was “no resulting change”, the “Inhibition of TS-DHFR from Toxoplasma gondii (in words)” value [2] was “did not inhibit” and the “Inhibition of the TS reaction alone” value [3] was “little inhibition”. For the same molecule, the “Mode of inhibition with respect to H2folate” value ([4]; 200 μM FMN) was “noncompetitive (mixed)”, the “Mode of inhibition with respect to NADPH” value ([4]; 200 μM FMN) was “uncompetitive” and the “Vmax, H2F varied” value ([4]; in the presence of 200 μM FMN (no inhibitor: 2.35 ± 0.04)) was 1.8 ± 0.1 µmol/min. The “Vmax, NADPH varied” value ([4]; in the presence of 200 μM FMN (no inhibitor: 2.37 ± 0.03)) was 1.77 ± 0.01 µmol/min, the “Effect on rate of chemistry, DHFR single turnover” value ([5]; 500 μM FMN) was “no decrease” and the “Effect on amplitude of the single-turnover plot” value [5] was “dose-dependent decrease”. For the same molecule, the “Effect on DHFR burst amplitude” value [6] was “dose-dependent decrease” and the “Inhibitory effect on R190G mutant less than that against WT ChTS-DHFR” value [7] was “approximately 20%”.
Work on `CC(=O)N1CCN(c2ccc(OCC3COC(Cn4ccnc4)(c4ccc(Cl)cc4Cl)O3)cc2)CC1` (stereo not drawn) [Ketoconazole, reference compound] yielded an IC50 [1] greater than 500 µM.
With `COc1cccc2c1C(=O)C1=C(C2=O)C(O)C2=C(C1O)[C@@H](C[C@@H]1C[C@H](N)[C@@H](O)[C@H](C)O1)C[C@@](O)(/C(C)=N/NC(=O)c1ccccc1)C2` (stereo partly drawn) [Rubidazone] the IC50 [1] was greater than 500 µM.
For `COC1=C(N)C(=O)c2nc(-c3nc(C(=O)O)c(C)c(-c4ccc(OC)c(OC)c4O)c3N)ccc2C1=O` [Streptonigrin], the “Potency against ChTS-DHFR relative to FMN (in words)” value [1] was “comparable potency”.
In the case of `CC(=O)Oc1ccccc1C(=O)Nc1ncc([N+](=O)[O-])s1` [nitazoxanide], the “Concentration range inhibiting parasite growth” value [8] is listed as 1 to 40 µM.
In the case of `Cc1cc2nc3c(=O)[nH]c(=O)nc-3n(C[C@H](O)[C@H](O)[C@H](O)CO)c2cc1C` [riboflavin], the “Potency against ChTS-DHFR relative to FMN (in words)” value [1] is reported as “comparable potency”.
